Assay results collected from several papers.
HRH2: Histamine H2 receptor (HRH2, Homo sapiens, UniProt P25021)
rep main protease: Replicase polyprotein 1ab, main protease (rep, Severe acute respiratory syndrome coronavirus 2, UniProt P0DTD1)
MAL12: Alpha-glucosidase MAL12 (MAL12, Saccharomyces cerevisiae S288c, UniProt P53341)
ADRA1A: Alpha-1A adrenergic receptor (ADRA1A, Homo sapiens, UniProt P35348)

| Structure (SMILES) | target | observed | mode | technique | concentration | quantity | value |
| --- | --- | --- | --- | --- | --- | --- | --- |
| CN1CCC[C@H]1c1cccnc1 | HRH2 | ligand displacement |  |  | 50 µM | inhibition | 3.47% |
| O=C(O)c1cc(O)c(O)c(O)c1 | rep main protease | enzyme activity | inhibitor |  |  | kinact/KI | 205 M⁻¹ s⁻¹ |
| O=c1c(O)c(-c2cc(O)c(O)c(O)c2)oc2cc(O)cc(O)c12 | rep main protease | enzyme activity | inhibitor |  | 100 µM | inhibition | 100% |
| O=C(O[C@@H]1Cc2c(O)cc(O)cc2O[C@@H]1c1ccc(O)c(O)c1)c1cc(O)c(O)c(O)c1 | rep main protease | enzyme activity | inhibitor |  |  | kinact | 1.83e-05 s⁻¹ |
| COc1cc(O)c2c(=O)c(OC)c(-c3ccc(OC)c(OC)c3)oc2c1 | rep main protease | enzyme activity | inhibitor |  | 10 µM | inhibition | 5.84% |
| C[C@H]1O[C@H](O[C@H]2[C@H](O)[C@@H](O)[C@@H](O[C@H]3[C@H](O)[C@@H](O)C(O)O[C@@H]3CO)O[C@@H]2CO)[C@H](O)[C@@H](O)[C@@H]1N[C@H]1C=C(CO)[C@@H](O)[C@H](O)[C@H]1O (some centres unmarked) | MAL12 | enzyme activity | inhibitor | absorbance | 774.5 µM | inhibition | 63.9% |
| c1cncc([C@@H]2CCCN2)c1 | HRH2 | ligand displacement |  |  | 50 µM | inhibition | -6.37% |
| CN1C(=O)/C(=N\Nc2ncc(-c3cc4ccccc4oc3=O)s2)c2cc(Cl)ccc21 | MAL12 | enzyme activity | inhibitor | absorbance | 100 µM | inhibition | 48.3% |
| COc1cc2c(cc1OC)-c1c(OC)c(OC)cc3c1[C@H](C2)N(C)CC3 | ADRA1A | ligand displacement |  | radioligand | 10 µM | inhibition | 82% |
| CC(C)CC(=O)OC[C@H]1O[C@@](C#N)(c2ccc3c(N)ncnn23)[C@H](O)[C@@H]1O | ADRA1A | cell-free assay |  |  | 20 µM | inhibition | 3% |
| O=c1c(O)c(-c2ccc(O)cc2)oc2c(O)c(O)cc(O)c12 | rep main protease | enzyme activity | inhibitor |  |  | kinact/KI | 20.3 M⁻¹ s⁻¹ |
| CN1C(=S)N(c2ccccc2)C(=O)/C1=C1/C(=O)N(C)c2ccc(Cl)cc21 | MAL12 | enzyme activity | inhibitor | absorbance | 200 µM | inhibition | 54.2% |
| COc1cc(O)c2c(c1)O[C@H](c1ccccc1)CC2=O | rep main protease | enzyme activity | inhibitor |  | 100 µM | inhibition | 7.82% |
| CCc1ccc(N2C(=O)/C(=C3/C(=O)N(C)c4ccc(Cl)cc43)NC2=S)cc1 | MAL12 | enzyme activity | inhibitor | absorbance | 25 µM | inhibition | 14.6% |
| COc1cc2cc3c4c(cc(OC)c(OC)c4c2cc1OC)CCN3C | ADRA1A | ligand displacement |  | radioligand | 10 µM | inhibition | 19% |
| COc1ccc(-c2cc(=O)c3c(O)cc(OC)cc3o2)cc1 | rep main protease | enzyme activity | inhibitor |  | 10 µM | inhibition | 3.99% |
| [2H]c1c([2H])c([C@]2([2H])CCCN2C(=O)C(C)(C)Oc2ccc3cn[nH]c3c2)c([2H])c([2H])c1C([2H])([2H])[2H] | Homeodomain-interacting protein kinase 4 (HIPK4, Homo sapiens, UniProt Q8NE63) | binding |  | competition with immobilised ligand | 1 µM | remaining binding | 59% |
